Test results published in publication PMC6543826 (Bioorganic chemistry, 2018).
Where two headings read alike, the source gives them in different places.

Experiments:
CCRF-CEM = test: cells; type: cell-based; conditions: 10^−5 M, 48 h
SR = test: cells; type: cell-based; conditions: 10^−5 M, 48 h
MDA-MB-435 = test: cells; type: cell-based; conditions: MDA-MB-435, 10^−5 M, 48 h
LOX IMVI = test: cells; type: cell-based; conditions: 10^−5 M, 48 h
SNB-19 = test: cells; type: cell-based; conditions: SNB-19, 10^−5 M, 48 h
JNK2 = JNK2 (Homo sapiens, UniProt P45984); test: in vitro kinase assay, GST-c-Jun; type: biochemical
Sequence of JNK2 (P45984 whole entry): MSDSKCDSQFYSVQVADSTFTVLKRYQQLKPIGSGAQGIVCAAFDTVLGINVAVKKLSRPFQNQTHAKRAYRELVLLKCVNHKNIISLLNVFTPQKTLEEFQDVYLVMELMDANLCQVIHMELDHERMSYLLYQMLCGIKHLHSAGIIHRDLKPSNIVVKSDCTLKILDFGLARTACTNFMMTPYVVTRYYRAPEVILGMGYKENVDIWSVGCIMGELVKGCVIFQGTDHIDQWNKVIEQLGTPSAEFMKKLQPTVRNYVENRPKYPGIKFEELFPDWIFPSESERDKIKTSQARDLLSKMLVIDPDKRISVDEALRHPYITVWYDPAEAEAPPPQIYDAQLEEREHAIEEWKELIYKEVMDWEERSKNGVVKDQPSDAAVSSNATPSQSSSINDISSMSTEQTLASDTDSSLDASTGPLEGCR

SF-539 = test: cells; type: cell-based; conditions: SF-539, 10^−5 M, 48 h
PC-3 = test: cells; type: cell-based; conditions: PC-3, 10^−5 M, 48 h
A375 cells [1] = test: IncuCyte real time proliferation assay; type: cell-based, human; conditions: imaged every 1 h for 90 h
Procedure, shortened: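 Real-time growth: 2000 A375 cells per well adhered for 24 h, then were treated with a range of test compound doses. Phase images were taken on IncuCyte ZOOM (10× objective) every 1 h for 90 h in total. Growth confluence was estimated from the images and plotted.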

MOLT-4 = test: cells; type: cell-based; conditions: MOLT-4, 10^−5 M, 48 h
p38MAPKα = p38MAPKα (Homo sapiens, UniProt Q16539); test: in vitro kinase assay, GST-ATF2; type: biochemical
Sequence of p38MAPKα (Q16539 whole entry): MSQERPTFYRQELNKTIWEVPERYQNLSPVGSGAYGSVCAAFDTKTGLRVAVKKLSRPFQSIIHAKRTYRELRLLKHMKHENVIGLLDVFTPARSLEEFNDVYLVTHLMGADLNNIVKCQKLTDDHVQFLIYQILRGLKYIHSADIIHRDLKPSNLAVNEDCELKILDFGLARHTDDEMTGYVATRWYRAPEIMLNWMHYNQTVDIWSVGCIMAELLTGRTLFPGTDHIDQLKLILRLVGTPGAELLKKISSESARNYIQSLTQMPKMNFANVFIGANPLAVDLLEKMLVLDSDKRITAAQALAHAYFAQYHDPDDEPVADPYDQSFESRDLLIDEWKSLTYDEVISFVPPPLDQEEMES

ACHN = test: cells; type: cell-based; conditions: 10^−5 M, 48 h
A375 cells [2] = test: anchorage dependent colony formation assay; type: cell-based, human; conditions: A375, 10–14 days
Procedure, shortened: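 1000 A375 cells per 60 mm plate adhered for 24 h, then were treated with various test compound doses for 10–14 days. Plates were PBS-washed and fixed in 4% paraformaldehyde (15 min, room temperature). They were stained with 0.2% crystal violet in 20% methanol for 10 min, water-washed and imaged under microscope.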

HCC-2998 = test: cells; type: cell-based; conditions: HCC-2998, 10^−5 M, 48 h
[3] = system: BRAF-mutant A375 melanoma cells; test: A375 cell viability, MTS assay; type: cell-based; conditions: Homo sapiens, A-375, 72 h, read-out: A375 Cell Viability IC50
Procedure, shortened: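 A375 cells were kept in RPMI with 10% heat-inactivated FBS, Glutamax and penicillin/streptomycin at 37 °C in 5% CO2. 2000 cells per well were treated with a range of test compound doses for 72 h. Viability was read by MTS assay. Run in triplicate.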

OVCAR-3 = test: cells; type: cell-based; conditions: OVCAR-3, 10^−5 M, 48 h
[4] = system: caspase 3/7 in A375 cells; test: IncuCyte Caspase 3/7 apoptosis assay; type: cell-based, human; conditions: doses of 3.7 and 33.3 μM, after 48 and 72 h
Procedure, shortened: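 2000 A375 cells per well adhered for 24 h, then received test compound doses plus a constant concentration of IncuCyte Caspase-3/7 reagent. Cells were imaged on IncuCyte ZOOM (10× objective) at set time points, and stained cells were counted. Apoptotic cell number was normalized to percentage area confluence at the final time point.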

SK-MEL-2 = test: cells; type: cell-based; conditions: SK-MEL-2, 10^−5 M, 48 h
HL-60 (TB) = test: cells; type: cell-based; conditions: HL-60(TB), 10^−5 M, 48 h
NCI-H23 = test: cells; type: cell-based; conditions: NCI-H23, 10^−5 M, 48 h
K-562 = test: cells; type: cell-based; conditions: K-562, 10^−5 M, 48 h
NCI-H226 = test: cells; type: cell-based; conditions: NCI-H226, 10^−5 M, 48 h
SK-MEL-5 = test: cells; type: cell-based; conditions: SK-MEL-5, 10^−5 M, 48 h
HOP-62 = test: cells; type: cell-based; conditions: HOP-62, 10^−5 M, 48 h
[5] = system: cleaved PARP in A375 cells; test: PARP cleavage western blot; type: cell-based, human; conditions: 12 h exposure
Procedure, shortened: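 A375 cells (1,000,000 per well) were seeded 24 h, then exposed to several test compound doses for 12 h before lysis in buffer with protease/phosphatase inhibitors. Protein was measured by Bradford. 60 μg lysate was run on 10% SDS-PAGE and blotted to PVDF. Blots were probed for PARP and cleaved PARP, with vinculin as loading control. Done twice.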

HT29 = test: cells; type: cell-based; conditions: HT29, 10^−5 M, 48 h
MDA-MB-468 = test: cells; type: cell-based; conditions: MDA-MB-468, 10^−5 M, 48 h
HCT-116 = test: cells; type: cell-based; conditions: HCT-116, 10^−5 M, 48 h
A498 = test: NCI-60 SRB screen, Renal cancer; type: cell-based, human; conditions: A498, 10^−5 M, 48 h

| Structure (SMILES) | Growth percent (G%) (CCRF-CEM) | Growth percent (G%) (SR) | Growth percent (G%) (MDA-MB-435) | Growth percent (G%) (LOX IMVI) | Growth percent (G%) (SNB-19) | ability to inhibit JNK2 (in words) (JNK2) | Growth percent (G%) (SF-539) | Growth percent (G%) (PC-3) | Growth percent (G%) (MOLT-4) | ability to inhibit p38MAPKα (in words) (p38MAPKα) | Growth percent (G%) (ACHN) | Growth percent (G%) (HCC-2998) | Growth percent (G%) (OVCAR-3) | Growth percent (G%) (SK-MEL-2) | Growth percent (G%) (HL-60 (TB)) | Growth percent (G%) (NCI-H23) | Growth percent (G%) (K-562) | Growth percent (G%) (NCI-H226) | Growth percent (G%) (SK-MEL-5) | Growth percent (G%) (HOP-62) | other results |
| --- | --- | --- | --- | --- | --- | --- | --- | --- | --- | --- | --- | --- | --- | --- | --- | --- | --- | --- | --- | --- | --- |
| O=C1C(Cl)=C(c2c(O)c3c(=O)n(-c4ccccc4)c4ccccc4c3oc2=O)C(=O)c2ccccc21 [compound 6, 3-(3-Chloro-1,4-dioxo-1,4-dihydronaphthalen-2-yl)-4-hydroxy-6-phenyl-2H-pyrano[3,2-c]quinoline-2,5(6H)-dione] | 17.76% | 11.44% | 87.80% | 42.99% | 27.87% | little tendency to inhibit | −5.45% | 49.16% | 16.13% | little tendency to inhibit | 28.55% | 42.85% | 2.15% | 23.06% | 7.05% | 38.22% | 26.84% | 86.30% | 17.66% | 36.07% | IC50 (JNK2): 4.2 ± 0.9 µM; A375 real time proliferation (growth confluence), in words (A375 cells [1]): dose-dependent inhibition; IC50 (p38MAPKα; p38MAPKα IC50, 10 μM GST-ATF2): 3.1 ± 0.5 µM; concentration at which inhibition of colony forming ability starts (A375 cells [2]): 2.5 µM; IC50 [3]: 0.13 ± 0.03 µM; caspase 3/7 activity in A375 [4]: activation of caspase 3/7; level of cleaved PARP in A375 [5]: elevated level; Growth percent (G%) (HT29): 84.18%; Growth percent (G%) (MDA-MB-468): −27.29%; Growth percent (G%) (HCT-116): 41.72% |
| O=C1c2ccccc2C(=O)c2c1oc1c2c(=O)[nH]c2ccccc21 [3a, Naphtho[2′,3′:4,5]furo[3,2-c]quinoline-6,7,12(5H)-trione] | 20.72% | 43.80% | 83.72% | 56.12% | 103.72% | did not show any ability to inhibit | 90.30% | 65.49% | 5.55% | did not show any ability to inhibit | 65.70% | 102.57% | −14.81% | 76.92% | 2.26% | 65.95% | 55.20% | 78.47% | 79.73% | 118.63% | IC50 (JNK2): > 200 µM; Growth percent (G%) (A498): 103.58%; IC50 (p38MAPKα; p38MAPKα IC50, 10 μM GST-ATF2): > 200 µM; Growth percent (G%) (HT29): 102.52%; Growth percent (G%) (MDA-MB-468): −8.43%; Growth percent (G%) (HCT-116): 55.46% |
| Cn1c(=O)c2c(=O)c3c4c(oc3oc2c2ccccc21)C(=O)c1ccccc1C4=O [5a, 5-Methyl-5H-naphthalen[2″,3″:4′,5′]furo[3′,2′:4′,5,6]pyrano [3,2-c]quinoline-6,7,8,13-tetraone] | 92.93% | 92.01% | 105.3% | 95.89% | 110.38% | did not show any ability to inhibit | 93.83% | 79.23% | 87.37% | did not show any ability to inhibit | 85.7% | 103.64% | 98.93% | 86.85% | 104.29% | 86.15% | 89.61% | 88.55% | 97.56% | 80.81% | IC50 (JNK2; read-out: JNK2 IC50, 2 μM GST-c-Jun (1–221)): > 200 µM; IC50 (p38MAPKα; read-out: p38MAPKα IC50, 10 μM GST-ATF2): > 200 µM; Growth percent (G%) (HT29): 96.96%; Growth percent (G%) (MDA-MB-468): 64.82%; Growth percent (G%) (HCT-116): 99.77% |
